This is a sample that favours compounds with a hit; in the whole collection about 0.92% have one here.
RAD52 inh: blocks human RAD52 DNA annealing | P43351 | recombinant RAD52 DNA annealing, FRET fluorescence | inhibition, % at 18.7 µM | hit rate 0.46% among 360,000 | AID 651710;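 active = every replicate showing at least 50% inhibition; inconclusive = mean inhibition at least 50% but not in every replicate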
RAD54 branch: blocks human RAD54 Holliday junction branch migration; FAM/BHQ fluorescence; inhibition, % at 10.4 µM; hit rate 0.14% among 360,000; AID 602329;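 active = mean normalized replicate activity at least 40 and at least half of replicates scoring 40 or more; inconclusive = only one of the two criteria met; inactive = mean below 40 and under half of replicates reaching 40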;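 also: 0% = median of neutral control wells and 100% = median of positive control wells; inhibitors cause a drop in the FAM fluorescence signal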
MLL AF4-AF9 inh: blocks AF4 peptide binding to human AF9; hit rate 0.47% among 350,000; inhibition, % at 10 µM; AlphaScreen, biotin-AF4 peptide binding to FLAG-AF9; P42568; AID 651704;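 active = every replicate reaching a set inhibition limit, whatever the replicate mean, cut at about 25% in these data; inconclusive = mean inhibition reaches that limit but some replicates miss it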;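 also: 0% = plate neutral control median and 100% = total signal loss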
Glyco luc inh: blocks N-linked glycosylation in D54 reporter cells. D54 ERlucT glycosylation luciferase reporter, 24 h; percent of 100 nM tunicamycin response. reporter increase, % at 12.5 µM. hit rate 0.23% among 360,000. AID 588692;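 active = mean luciferase reporter signal, scaled so untreated is 0 and the glycosylation-blocking control 100, at or above a set limit in every replicate; inconclusive = mean reaches the limit but not every replicate does; inactive = mean below the limit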;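 also: luciferase carries N-glycosylation sites so blocking glycosylation raises the light; 0% = median of neutral control wells and 100% = median of 100 nM tunicamycin wells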
FN deposit inh: fibronectin deposition inhibition; AID 743247; AH1F fibroblasts, Alexa488-fibronectin deposition fluorescence, overnight; hit rate 0.086% among 350,000; inhibition, % at 12.6 µM;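 active = mean inhibition across replicates of 30% or more, regardless of how many single replicates reach that level; inconclusive = mean under 30% yet at least half of replicates reach 30%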;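 also: positive control wells lacked labelled fibronectin entirely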
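Test system: AH1F fibroblast monolayer depositing Alexa488-labelled fibronectin into matrix. Input: 10000 cells per well. Technique: fluorescence, ex 485 nm, em 525 nm. Buffer or medium: DMEM plus 2% serum, read in PBS. Timing: 1 h cell adhesion before compound, then overnight fibronectin incubation. Compound: single dose, pinned. Read-out basis: inhibition from reduced deposited-fibronectin fluorescence.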
* hit, by the source's call; ? = inconclusive; nt = not tested or not shown; ! = not active in a repeat.

SMILES | RAD52 inh | RAD54 branch | MLL AF4-AF9 inh | Glyco luc inh | FN deposit inh
Cc1ccc(-n2c(=O)cc(N3CC(C)OC(C)C3)[nH]c2=O)cc1 (centres undefined) | -5 | 5 | 44* | 1 | 5
O=C(NCc1ccc(F)cc1)OC1CC2CC1[C@H]1CCCCN1C2=O (some centres undefined) | -1 | nt | -4 | nt | 30*
COc1cccc(-c2ccc3c(c2)[C@H]2[C@H](CCN2C(=O)Nc2ccccc2OC)[C@@H](CO)N3C)c1 | 27 | 11 | 5 | nt | -31
C[C@@H]1CN(C)C(=O)Cc2cc(N)ccc2O[C@@H]1CN(C)C(=O)OC(C)(C)C | nt | nt | nt | nt | -13
O=C([C@@H]1[C@@H](CO)[C@@H]2Cn3c(cccc3=O)[C@H]1N2CC1CC1)N1CCc2ccccc2C1 | -8 | -4 | -1 | nt | nt
CN1[C@@H]2CN(S(C)(=O)=O)C[C@H]1C2c1ccc(-c2ccc(F)cc2)cc1 (some centres undefined) | nt | nt | nt | nt | -8
OCC1OC(n2ccc3c(SCc4ccccc4)ncnc32)C(O)C1O (centres undefined) | -20 | 7 | 2 | 32* | 0
COc1ccccc1-c1c(C)nn2c(-c3ccccc3)cc(C)nc12 | -8 | nt | 27* | -8 | -2
CCC(=O)N1CC[C@H]2[C@H](CO)Nc3ccc(C#Cc4cccc(OC)c4)cc3[C@H]21 | nt | nt | nt | nt | 3
O=C(C[C@@H]1CC[C@H]2[C@@H](COC[C@H](O)CN2S(=O)(=O)c2ccc(F)cc2)O1)NCC1CCCCC1 | 89* | 6 | 36* | nt | -5
Cc1noc(C)c1NC(=O)Nc1ccc2c(c1)C(=O)N([C@H](C)CO)C[C@@H](C)[C@H](CN(C)C(=O)NC1CCCCC1)O2 | 5 | 3 | -9 | nt | nt
CSc1ccccc1C(=O)C1CCCN(C(=O)c2cncs2)C1 (centres undefined) | -12 | -9 | 1 | 0 | -17
O=C(Nc1ccc(Cl)cc1)N1[C@@H]2CNC[C@H]1C2c1ccc(-c2ccccc2)cc1 (some centres undefined) | 58*! | nt | -3 | nt | -10
CC(C)c1cccc(-c2ccc3c(c2)S(=O)(=O)c2cccc(C(=O)NCc4ccccc4)c2C3=O)c1 | -11 | -11 | -6 | 92* | -21
OCC1OC(n2cnc3c(SCc4ccccc4)ncnc32)C(O)C1O (centres undefined) | 4 | nt | 4 | 113* | 18
O=C(C[C@H]1CC[C@@H]2[C@H](COC[C@H](O)CN2S(=O)(=O)c2ccccc2)O1)NCC1CCCCC1 | 55* | 5 | 16 | nt | 14
Cn1cc(C(=O)N/N=C/C(Br)=C/c2ccccc2)ccc1=O | -9 | nt | -14 | 25* | 5
O=C(NCc1ccccc1)OC1CC2CC1[C@H]1CCCCN1C2=O (some centres undefined) | -7 | nt | -1 | nt | -6
CCOC(=O)C1CCN(C2=C(NS(=O)(=O)c3ccc(Br)cc3)C(=O)c3ccccc3C2=O)CC1 | -6 | -4 | 39* | 5 | -26
Fc1cccc(CN2C[C@@H]3N[C@H](C2)C3c2ccc(-c3cncnc3)cc2)c1 (some centres undefined) | 22 | nt | 0 | nt | 4
CN(C)CCCN1c2ccccc2Sc2ccc(C(F)(F)F)cc21 | 48 | 18 | 21 | 3 | -10
CC=Cc1ccc2n(c1=O)C[C@H]1[C@H](CO)[C@@H](C(=O)NCCC)N(CC3CCCC3)[C@@H]21 (mixture of isomers) | 99* | -2 | 4 | nt | nt
CC(C)[C@H]1CCc2cnnn2COC[C@@H](c2ccccc2)NC1=O | nt | nt | nt | nt | 0
O=C(C[C@H]1CC[C@@H](NC(=O)Nc2ccc(F)cc2)[C@@H](CO)O1)NCc1cccc(F)c1 | 5 | -5 | -1 | nt | nt
CCOc1cc(N2CCOCC2)c(OCC)cc1NC(=O)CN1CCC(Cc2ccccc2)CC1 | -10 | nt | 29* | -1 | 2
CCOC(=O)CSC1=C(C#N)C(c2ccc(Cl)cc2)CC(=O)N1 (centres undefined) | -4 | -6 | -2 | 1 | nt
CC(=O)NC(c1ccc(C)cc1)c1cc(Cl)c2cccnc2c1O (centres undefined) | -5 | 8 | -3 | -11 | 13
CN(Cc1cn(-c2ccccc2)nc1-c1ccc2c(c1)OCO2)Cc1nccn1C | -9 | -9 | 33* | -4 | -4
O=C(CCCc1ccccc1)Nc1cccc(C(=O)O)c1 | -21 | nt | 0 | -5 | 33*
